Measurements as given in PMC5197073 (Theranostics, 2017).

Assays:
[1] = Intratumoral drug concentration and distribution by MALDI-MSI in C26 tumors; assay type: in vivo, mouse; conditions: for intratumoral drug distribution (MALDI-MSI): C26 tumors, 100 mg/kg p.o. for two weeks
[2] = Intratumoral drug concentration and distribution by MALDI-MSI in C38 tumors; assay type: in vivo, mouse; conditions: 100 mg/kg p.o. for two weeks
[3] = test system: C38 mouse colorectal carcinoma; test: In vivo growth inhibition of s.c. C38 tumors; conditions: C57Bl/6 mice, 100 mg/kg p.o. 5 times a week for two weeks; vs vehicle; P=0.0048
How it was run: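 C38 fragments, kept by serial s.c. passage, cut into 5×5×5 mm cubes and implanted into the backs of anaesthetised 8-week-old female C57Bl/6 mice. Dosing started on day 13, once daily by feeding tube, 5 days/week. Vehicle was 2% carboxymethylcellulose with 2 mg/mL methyl-4-hydroxybenzoate, also given to controls. Calipers were used three times weekly, with volume = length × width² × π/6.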

C38 tumors = test: Microvessel areas; assay type: in vivo, mouse; conditions: C38 model, 100 mg/kg p.o. for two weeks; P<0.03
[4] = test system: C38 mouse colorectal carcinoma; conditions: C57Bl/6 mice; previously published study; ref [38]; cited from earlier work
desmin = test: Pericyte desmin expression in C26 tumors; assay type: in vivo, mouse; conditions: C26 model, 100 mg/kg p.o. for two weeks; sunitinib P=0.0135, motesanib P<0.05
C26 tumors = test: Intratumoral hypoxia; assay type: in vivo, mouse; conditions: C26 model, 100 mg/kg p.o. for two weeks; P=0.0152
PDGFRβ = conditions: ref [18]; cited from earlier work

Row | intratumoral drug distribution (MALDI-MSI) [1] | intratumoral drug distribution (MALDI-MSI) [2] | intratumoral drug concentration vs untreated controls ([2]; P=0.0006) | intratumoral vatalanib concentration ([2]; C57Bl/6 mice, P=0.0025 vs C26) | SMILES | C38 tumor growth inhibition [3] | intratumoral microvessel areas (antivascular/antiangiogenic effect) (C38 tumors) | C38 tumor burdens [4] | pericyte desmin expression (desmin) | rank of intratumoral concentration among the five RTKIs ([1]; mouse, in vivo, po, 100 mg/kg) | intratumoral hypoxia (C26 tumors) | IC50 value against PDGFRβ, rank among the tested RTKIs (PDGFRβ)
1 | Only traces | well-distributed | significantly higher | 0.116 µmol/mL | Clc1ccc(Nc2nnc(Cc3ccncc3)c3ccccc23)cc1 [vatalanib] | robust and significant growth-inhibitory effect | significant decrease | significantly decreased |  |  |  | 
2 | inhomogeneous | trace-level |  |  | CC1(C)CNc2cc(NC(=O)c3cccnc3NCc3ccncc3)ccc21 [motesanib] | no significant tumor growth inhibitory | no significant |  | significantly decreased |  |  | 
3 | inhomogeneous | trace-level |  |  | Cc1ccc(Nc2nccc(N(C)c3ccc4c(C)n(C)nc4c3)n2)cc1S(N)(=O)=O [pazopanib] | no significant tumor growth inhibitory | no significant |  |  |  |  | 
4 | Only traces | trace-level |  |  | CNC(=O)c1cc(Oc2ccc(NC(=O)Nc3ccc(Cl)c(C(F)(F)F)c3)cc2)ccn1 [sorafenib] | no significant tumor growth inhibitory | no significant |  |  |  |  | 

Row | SMILES | intratumoral drug distribution (MALDI-MSI) [1] | intratumoral drug distribution (MALDI-MSI) [2] | intratumoral drug concentration vs untreated controls ([2]; P=0.0006) | intratumoral vatalanib concentration ([2]; C57Bl/6 mice, P=0.0025 vs C26) | C38 tumor growth inhibition [3] | intratumoral microvessel areas (antivascular/antiangiogenic effect) (C38 tumors) | C38 tumor burdens [4] | pericyte desmin expression (desmin) | rank of intratumoral concentration among the five RTKIs ([1]; mouse, in vivo, po, 100 mg/kg) | intratumoral hypoxia (C26 tumors) | IC50 value against PDGFRβ, rank among the tested RTKIs (PDGFRβ)
5 | CCN(CC)CCNC(=O)c1c(C)[nH]c(/C=C2\C(=O)Nc3ccc(F)cc32)c1C [sunitinib] | homogeneously distributed | well-distributed |  |  | significant antitumor | significant |  | suppressed | highest values | significantly increased | lowest IC50 value
